According to ChEMBL document CHEMBL4330056, “Synthesis and Cytotoxic and Antiviral Profiling of Pyrrolo- and Furo-Fused 7-Deazapurine Ribonucleosides” (J Med Chem, 2018):
Calls of active or inactive are those of the source. The calls are words filed in the database; no cut-off is given here.

What was measured:
Adenosine kinase [1] = biological target: T1, Adenosine kinase (Homo sapiens, UniProt P55263); test: Substrate activity at recombinant human ADK assessed as compound phosphorylation at 50 uM after 20 mins in presence of [3H]-adenosine by UPLC; format: ADME
BJ = test: Antiproliferative activity against human BJ cells after 3 days by MTS assay; settings: 72 h
HCT-116 [2] = test: Antiproliferative activity against p53 gene knocked out human HCT116 cells after 3 days by MTS assay; format: functional, cell-based; settings: HCT-116, 72 h
[3] = Antiproliferative activity against human CEM-DNR-bulk cells after 3 days by MTS assay; settings: 72 h
[4] = Antiproliferative activity against human K562-TAX cells after 3 days by MTS assay; format: functional, cell-based; settings: 72 h
CCRF-CEM = test: Antiproliferative activity against human CCRF-CEM cells after 3 days by MTS assay; format: functional, cell-based; settings: 72 h
Hepatitis C virus [5] = test: Antiviral activity against Hepatitis C virus genotype 1b infected in human Huh-luc replicon cells after 3 days by luciferase assay; format: functional, organism-based, Hepacivirus hominis; settings: subtype 1b, 72 h
Hepatitis C virus [6] = test: Antiviral activity against Hepatitis C virus genotype 2a infected in human Huh-luc replicon cells after 3 days by luciferase assay; format: functional, organism-based, Hepacivirus hominis; settings: subtype 2a, 72 h
Adenosine kinase [7] = biological target: T1, Adenosine kinase; test: Inhibition of recombinant human ADK using [3H]-adenosine as substrate after 20 mins by TLC scanner-based analysis relative to control
Outline: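 ADK inhibition: 50 μM adenosine substrate with 10 μM test compound and 97 ng enzyme, 20 min at 37 °C.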

MRC5 = test: Antiproliferative activity against human MRC5 cells after 3 days by MTS assay; settings: MRC5, 72 h
Influenza A virus = test: Antiviral activity against Influenza A virus (A/Mexico/4108/2009(H1N1)) infected in MDCK cells assessed as inhibited virus-induced cytopathic effect incubated for 2 days by XTT assay; format: functional, organism-based
Coxsackievirus B3 = test: Antiviral activity against Human coxsackie B3 Nancy infected in human HeLa cells assessed as inhibited virus-induced cytopathic effect incubated for 2 days by XTT assay; format: functional, organism-based
U2OS = test: Antiproliferative activity against human U2OS cells after 3 days by MTS assay; format: functional, cell-based; settings: 72 h
HeLa S3 = test: Antiproliferative activity against human HeLaS3 cells after 72 hrs by XTT assay; format: functional, cell-based; settings: HeLa S3, 72 h
Human orthopneumovirus = test: Antiviral activity against Human respiratory syncytial virus A2 infected in Hep2 cells assessed as reduction in virus-induced cytopathic effect incubated for 4 days by CellTiter-Glo viability reagent based assay; format: functional, organism-based
HepG2 = test: Antiproliferative activity against human HepG2 cells after 72 hrs by XTT assay; format: functional, cell-based; settings: HepG2, 72 h
A549 = test: Antiproliferative activity against human A549 cells after 3 days by MTS assay; format: functional, cell-based; settings: A549, 72 h
HL-60 = test: Antiproliferative activity against human HL60 cells after 72 hrs by XTT assay; format: functional, cell-based; settings: HL-60, 72 h
[8] = Cytotoxicity against human Hep2 cells assessed as reduction in cell viability after 3 days by CellTiter-Glo assay; format: cell-based; settings: HEp-2 cells
K562 = test: Antiproliferative activity against human K562 cells after 3 days by MTS assay; format: functional, cell-based; settings: K562, 72 h
dengue virus type 2 = test: Antiviral activity against Dengue virus 2 Thailand/16681/84 infected in African green monkey Vero cells assessed as inhibition of virus replication incubated for 3 days by fluorescence microscopy; format: functional, organism-based
HCT-116 [9] = test: Antiproliferative activity against human HCT116 cells after 3 days by MTS assay; format: functional, cell-based; settings: HCT-116, 72 h
Human alphaherpesvirus 1 = test: Antiviral activity against human herpesvirus 1 HF infected in African green monkey Vero cells assessed as inhibited virus-induced cytopathic effect incubated for 3 days by XTT assay; format: functional, organism-based

T1 sequence (P55263 whole entry): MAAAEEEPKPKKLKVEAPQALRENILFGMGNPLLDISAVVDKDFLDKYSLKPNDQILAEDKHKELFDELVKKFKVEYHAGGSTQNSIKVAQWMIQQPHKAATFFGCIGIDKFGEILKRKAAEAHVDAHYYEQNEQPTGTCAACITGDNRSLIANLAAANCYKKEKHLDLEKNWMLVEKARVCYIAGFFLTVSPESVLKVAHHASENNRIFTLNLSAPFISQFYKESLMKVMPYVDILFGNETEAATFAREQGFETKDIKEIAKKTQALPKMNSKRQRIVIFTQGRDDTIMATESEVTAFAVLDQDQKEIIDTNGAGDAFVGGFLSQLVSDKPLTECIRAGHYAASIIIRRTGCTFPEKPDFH

| SMILES | Activity (Adenosine kinase [1]) [%] | IC50 (BJ) [µM] | IC50 (HCT-116 [2]) [µM] | IC50 [3] [µM] | IC50 [4] [µM] | IC50 (CCRF-CEM) [µM] | EC50 (Hepatitis C virus [5]) [µM] | EC50 (Hepatitis C virus [6]) [µM] | IC50 (Adenosine kinase [7]) [µM] | IC50 (MRC5) [µM] | Activity (Influenza A virus) | Activity (Coxsackievirus B3) | IC50 (U2OS) [µM] | IC50 (HeLa S3) [µM] | Activity (Human orthopneumovirus) | IC50 (HepG2) [µM] | IC50 (A549) [µM] | IC50 (HL-60) [µM] | CC50 at 72 h [8] [µM] | IC50 (K562) [µM] | further results |
| --- | --- | --- | --- | --- | --- | --- | --- | --- | --- | --- | --- | --- | --- | --- | --- | --- | --- | --- | --- | --- | --- |
| CN(C)c1ncnc2c1c1occc1n2[C@@H]1O[C@H](CO)[C@@H](O)[C@H]1O | 7 | > 50 | > 50 | > 50 | > 50 | > 50 | > 44.4 | > 44.4 | > 10 | > 50 | inactive | inactive | > 50 | > 50 | inactive | > 50 | > 50 | > 50 | > 44.4 | > 50 | Activity (dengue virus type 2): inactive; IC50 (HCT-116 [9]): > 50 µM; Activity (Human alphaherpesvirus 1): inactive |
| Cn1ccc2c1c1c(Cl)ncnc1n2[C@@H]1O[C@H](CO)[C@@H](O)[C@H]1O | 77 | 1.2 | 0.15 | 50 | 50 | 0.06 | 0.37 | 0.06 | > 10 | 50 | inactive | inactive | 0.62 | 0.57 | inactive | 0.16 | 2.99 | 0.06 | > 44.4 | 0.18 | Activity (dengue virus type 2): inactive; IC50 (HCT-116 [9]): 0.17 µM; Activity (Human alphaherpesvirus 1): inactive |
| Cn1ccc2c3c(Cl)ncnc3n([C@@H]3O[C@H](CO)[C@@H](O)[C@H]3O)c21 | 0 | > 50 | > 50 | > 50 | > 50 | > 50 | 36.4 | > 44.4 | > 10 | > 50 | inactive | inactive | > 50 | > 50 | inactive | > 50 | > 50 | > 50 | > 44.4 | > 50 | Activity (dengue virus type 2): inactive; IC50 (HCT-116 [9]): > 50 µM; Activity (Human alphaherpesvirus 1): inactive |
| Cn1ccc2c1c1c(-c3ccoc3)ncnc1n2[C@@H]1O[C@H](CO)[C@@H](O)[C@H]1O | 9 | > 50 | 9 | > 50 | > 50 | > 50 | 20.2 | 3.45 | > 10 | > 50 | inactive | inactive | 2.41 | > 50 | inactive | > 50 | > 50 | > 50 | > 44.4 | 0.94 | Activity (dengue virus type 2): inactive; IC50 (HCT-116 [9]): 8.16 µM; Activity (Human alphaherpesvirus 1): inactive |
| Nc1ncnc2c1c1occc1n2[C@@H]1O[C@H](CO)[C@@H](O)[C@H]1O | 75 | > 50 | > 50 | > 50 | 50 | > 50 | 0.3 | 0.33 | > 10 | > 50 | inactive | inactive | 7.09 | 1.71 | inactive | 4.51 | > 50 | 0.51 | > 44.4 | 6.04 | Activity (dengue virus type 2): inactive; IC50 (HCT-116 [9]): 48.4 µM; Activity (Human alphaherpesvirus 1): inactive |
| OC[C@H]1O[C@@H](n2c3ccoc3c3c(-c4ccoc4)ncnc32)[C@H](O)[C@@H]1O | 38 | 0.52 | 10.7 | > 50 | 9.78 | 0.21 | 0.78 | > 44.4 | > 10 | > 50 | inactive | inactive | 0.64 | 13.1 | inactive | 6.71 | > 50 | 1.92 | > 44.4 | 0.42 | Activity (dengue virus type 2): inactive; IC50 (HCT-116 [9]): 12.1 µM; Activity (Human alphaherpesvirus 1): inactive |
| Cn1ccc2c3c(-c4cc5ccccc5o4)ncnc3n([C@@H]3O[C@H](CO)[C@@H](O)[C@H]3O)c21 | 0 | 44.7 | 36.4 | 30.6 | 23 | 9.48 | 7.83 | 15.5 | 0.47 | 45.2 | inactive | inactive | 28.9 | > 50 | inactive | > 50 | 35.4 | > 50 | 27.5 to 29.1 | 22.1 | Activity (dengue virus type 2): inactive; IC50 (HCT-116 [9]): 36.5 µM; Activity (Human alphaherpesvirus 1): inactive |
| CN(C)c1ncnc2c1c1ccn(C)c1n2[C@@H]1O[C@H](CO)[C@@H](O)[C@H]1O | 0 | > 50 | > 50 | > 50 | > 50 | > 50 | > 44.4 | > 44.4 | > 10 | > 50 | inactive | inactive | > 50 | > 50 | inactive | > 50 | > 50 | > 50 | > 44.4 | > 50 | Activity (dengue virus type 2): inactive; IC50 (HCT-116 [9]): > 50 µM; Activity (Human alphaherpesvirus 1): inactive |
| Cn1ccc2c3c(-c4ccco4)ncnc3n([C@@H]3O[C@H](CO)[C@@H](O)[C@H]3O)c21 | 0 | 5.36 | 4.01 | 2.17 | 2.4 | 1.36 | 0.34 | 0.77 | 3.58 | 5.89 | inactive | inactive | 3.49 | 2.97 | inactive | > 50 | 5.73 | 3 | 2.63 to 16.4 | 4.03 | Activity (dengue virus type 2): inactive; IC50 (HCT-116 [9]): 3.82 µM; Activity (Human alphaherpesvirus 1): inactive |
| OC[C@H]1O[C@@H](n2c3ccoc3c3c(-c4cc5ccccc5o4)ncnc32)[C@H](O)[C@@H]1O | 58 | > 50 | 46.5 | 37.1 | 24.3 | 14.1 | 5.34 | > 44.4 | 0.336 | > 50 | inactive | inactive | 37.8 | > 50 | inactive | 2.83 | 49.3 | > 50 | > 44.4 | 39.6 | Activity (dengue virus type 2): inactive; IC50 (HCT-116 [9]): 48.8 µM; Activity (Human alphaherpesvirus 1): inactive |
